From article PMC6032914 (Clinical Pharmacology in Drug Development, 2018)
pKd: −log10 of the molar value. Read-outs that look alike come from different tables or passages of the source. Blank lines part the entries; values can stand above or below the compound they belong to.

Key:
[1] = Gefitinib pharmacokinetics; type: in vivo; conditions: human, plasma, oral, Tmax (h), mean (SD), gefitinib 250 mg daily with ficlatuzumab 20 mg/kg
[2] = tested on: c‐Met‐positive advanced NSCLC; conditions: in combination with erlotinib; cited from earlier work
Safety and tolerability = type: in vivo, human; conditions: every 2 weeks, plus gefitinib 250 mg/day
[3] = Ficlatuzumab serum pharmacokinetics; type: in vivo, human
serum HGF = assay: Serum HGF pharmacodynamic marker; type: in vivo, human; conditions: total serum HGF after ficlatuzumab administration
Method in brief: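 Peripheral blood for serum total HGF was drawn before treatment and 3 h postinfusion on day 1, predose on days 2, 3, 8 and 22–28, predose and 2 h postinfusion on day 15 of cycle 1, and predose on cycle 3 day 1.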

[4] = Ficlatuzumab antidrug antibody; type: in vivo, human
HGF = conditions: affinity of ficlatuzumab to HGF; cited from earlier work
[5] = cited from earlier work
NSCLC xenografts = conditions: cited from earlier work
[6] = tested on: phospho‐c‐Met and phospho‐Akt; conditions: NSCLC tumor lysates, alone or in combination; cited from earlier work
[7] = ficlatuzumab 10 mg/kg, Cycle 1, day 1, n = 3
[8] = ficlatuzumab 20 mg/kg, Cycle 1, day 1, n = 12
[9] = ficlatuzumab 20 mg/kg, Cycle 4, day 1, n = 6
[10] = 15 patients receiving monotherapy 20 mg/kg

- Tmax ([1]; Cycle 1, day 1, n = 12): 5.4 h
- Tmax ([1]; Cycle 4, day 1, n = 6): 9.9 h
Compound: COc1cc2ncnc(Nc3ccc(F)c(Cl)c3)c2cc1OCCCN1CCOCC1 [Gefitinib, gefitinib]

Compound: onartuzumab: c‐Met‐targeted monovalent monoclonal antibody, tested in combination with erlotinib
- outcome of the phase 3 study [2]: lack of efficacy

Compound: Ficlatuzumab: humanized IgG1κ inhibitory monoclonal antibody that binds to HGF and prevents the ligand from activating the c‐Met receptor
- recommended phase 2 dose (RP2D) of ficlatuzumab (Safety and tolerability): 20 mg/kg
- mean trough level of ficlatuzumab ([3]; beginning of cycle 4, 20 mg/kg cohort, n = 8): 413.1 µg/mL
- Ficlatuzumab drug exposure (Cmax and AUC0–last) versus dose ([3]; cycle 1, 10 and 20 mg/kg): approximately proportional to dose
- AUC0–last (mg·h/mL), mean (SD) [3, 7]: 39.2 (4.5) mg·h/mL
- Cmax (μg/mL), mean (SD) [3, 7]: 229 (8.9) μg/mL
- t1/2 (Days), mean (SD) [3, 7]: 15.2 (4.7) Days
- AUC0–last (mg·h/mL), mean (SD) [3, 8]: 81.3 (16.5) mg·h/mL
- Cmax (μg/mL), mean (SD) [3, 8]: 544 (141) μg/mL
- t1/2 (Days), mean (SD) [3, 8]: 11.3 (3.2) Days
- AUC0–last (mg·h/mL), mean (SD) [3, 9]: 212 (47.3) mg·h/mL
- Cmax (μg/mL), mean (SD) [3, 9]: 1070 (220) μg/mL
- mean half‐life ([3]; first dose in cycle 1, dose not stated): approximately 15 days
- highest HGF level observed (serum HGF): ≈ 14 ng/mL
- ADA result of postficlatuzumab samples ([4]; 41 samples from 14 patients): negative
- immunogenicity ([4]; any patients during the observation period): not immunogenic
- pKd (HGF): 11.52
- TEAE fatigue [5, 10]: 5 patients
- TEAE hypokalemia [5, 10]: 4 patients
- TEAE nausea [5, 10]: 4 patients
- TEAE peripheral edema [5, 10]: 8 patients
- TEAE vomiting [5, 10]: 5 patients
- tolerability of the highest administered dose ([5]; ficlatuzumab 20 mg/kg): well tolerated without any dose‐limiting toxicities
- grade 3/4 TEAE hypokalemia ([5]; ficlatuzumab monotherapy): 4 patients
- recommended phase 2 dose (RP2D) of ficlatuzumab ([5]; intravenous every 2 weeks, with oral erlotinib 150 mg/day): 20 mg/kg
- tumor growth (NSCLC xenografts): inhibits tumor growth
- phospho‐c‐Met and phospho‐Akt levels [6]: decreased
